Assay outcomes deposited in PubChem by The Scripps Research Institute Molecular Screening Center.
Compounds with a hit are over-represented: about 1.8% of the library has one in this group of screens.
M4 PAM = human M4 muscarinic receptor positive allosteric modulators, primary screen, CHO-K1 cells, Fluo-8 calcium fluorescence; Muscarinic acetylcholine receptor M4 (Homo sapiens), P08173; CHO-K1 hM4/Gqi5, ACh EC20; 0% = ACh EC20, 100% = maximal ACh; activation, % at 3 µM; 360,000 tested, 0.4% active; AID 624126, 2012;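 active means activation above its plate's cutoff, the mean activation of sample wells plus 3 SD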
Target sequence (P08173 whole entry, looked up): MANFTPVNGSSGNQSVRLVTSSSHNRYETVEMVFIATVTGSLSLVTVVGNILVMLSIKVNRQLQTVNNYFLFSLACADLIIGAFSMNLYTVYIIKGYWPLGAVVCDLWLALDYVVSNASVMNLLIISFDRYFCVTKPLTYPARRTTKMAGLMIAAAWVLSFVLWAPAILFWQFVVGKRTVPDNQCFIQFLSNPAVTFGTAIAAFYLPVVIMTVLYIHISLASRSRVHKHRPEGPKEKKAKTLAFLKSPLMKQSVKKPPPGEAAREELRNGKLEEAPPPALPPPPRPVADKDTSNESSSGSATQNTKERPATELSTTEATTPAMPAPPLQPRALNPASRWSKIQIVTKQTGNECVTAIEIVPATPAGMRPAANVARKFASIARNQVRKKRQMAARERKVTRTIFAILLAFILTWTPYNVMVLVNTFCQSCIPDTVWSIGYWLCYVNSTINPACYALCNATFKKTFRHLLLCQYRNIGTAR
M5 ag = human M5 muscarinic receptor agonists, primary screen, CHO-K1 cells, Fluo-8 calcium fluorescence; 360,000 tested, 0.19% active; Muscarinic acetylcholine receptor M5 (Homo sapiens), P08912; activation, % at 3 µM; CHO-K1 hM5 cells; 0% DMSO wells, 100% maximal acetylcholine response;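 active means activation above the run's mean over test compounds plus 3 SD, cut at about 23% in these data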;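 further: signal is peak over basal fluorescence ratio across the kinetic read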
CHRM5 antagonist = human M5 muscarinic receptor antagonists, primary screen, CHO cells, Fluo-8 calcium fluorescence. inhibition, % at 3 µM. 360,000 tested, 0.59% active. CHO-hM5 cells, ACh EC80. Muscarinic acetylcholine receptor M5 (Homo sapiens), P08912;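 active means inhibition above a per-plate cutoff, the mean of that plate's test compounds plus 3 SD, cut at about 27% in these data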;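 further: 0% = acetylcholine EC80 with DMSO and 100% = DMSO without agonist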
CHRM5 PAM = human M5 muscarinic receptor positive allosteric modulators, primary screen, CHO-K1 cells, Fluo-8 calcium fluorescence; 360,000 tested, 0.3% active; AID 624038, 2012; activation, % at 3 µM; Muscarinic acetylcholine receptor M5 (Homo sapiens), P08912; CHO-K1 hM5, ACh EC20 PAM; 0% = ACh EC20, 100% = ACh EC100;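 active means activation above the run cutoff, the mean activation of all test compounds plus 3 SD, cut at about 18% in these data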
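Assay system: CHO-K1 hM5 cells. Also added: acetylcholine at EC20 concentration, added after compound. Dosing: 3 µM, single dose. Times: compound preincubation 140 s before EC20 acetylcholine addition. Signal: Fluo-8 calcium fluorescence. Measure: % activation relative to EC20 and EC100 ACh responses. Repeats: singlicate, one well per test compound.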
CHRM4 antagonist = human M4 muscarinic receptor antagonists, primary screen, CHO cells, Fluo-8 calcium fluorescence; CHO-hM4 cells, ACh EC80; inhibition, % at 3 µM; 360,000 tested, 0.73% active; AID 624125, 2012;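 active means inhibition above its plate's cutoff, the mean inhibition of sample wells plus 3 SD, cut at about 27% in these data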;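 further: 0% = acetylcholine EC80 with DMSO and 100% = DMSO without agonist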
CHRM4 agonist = human M4 muscarinic receptor agonists, primary screen, CHO-K1 cells, Fluo-8 calcium fluorescence. Muscarinic acetylcholine receptor M4 (Homo sapiens), P08173. CHO-K1 hM4/Gqi5; vehicle 0%, full acetylcholine response 100%. activation, % at 3 µM. 360,000 tested, 0.14% active. AID 624127, 2012;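 active means activation above the run mean over all test wells plus 3 SD, cut at about 32% in these data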;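 further: peak over basal fluorescence ratio per well then scaled between controls; 0% = DMSO wells and 100% = acetylcholine at EC100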
* marks the source's active call; other numbers are inactive results; ! = not active in a repeat.

SMILES	M4 PAM	M5 ag	CHRM5 antagonist	CHRM5 PAM	CHRM4 antagonist	CHRM4 agonist
COc1ccc(C(=O)N2CCN(c3nc(C4CC4)nc4sc(C)c(C)c34)CC2)cc1	20*	-4	1	-1	-2	0
COc1ccc(C(=O)OC2CCN(C)CC2)cc1	31*	-7	-11	4	-15	1
Cc1ccc(NC(=O)C2C3CCC(O3)C2C(=O)O)c(Br)c1 (stereo not given)	6	4	-5	19*	-4	1
CC(=O)N1CCN(c2ccc(Oc3ccc([N+](=O)[O-])c(C(F)(F)F)c3)cc2)CC1	-11	5	27*	-14	13	15
CN(C)CCCN1c2ccccc2CCc2ccccc21	-17	-2	80*	-19	70*	2
COc1ccc(NC(=O)CSc2nncn2N)c(OC)c1	-7	4	-1	5	-2	0
CNC(=O)N1CCC(C(=O)c2c(C)c(C)c(C)c(C)c2C)CC1	2	-3	9	1	-4	2
N#Cc1ccc(OCC(=O)Nc2ccc(N3CCCC3)cc2)cc1	4	0	-1	2	-4	1
O=C(/C=C/c1cccc(Cl)c1)c1ccc([N+](=O)[O-])o1	-5	11	22	0	29*	5
C1CCC(C(CC2CCCCN2)C2CCCCC2)CC1 (stereo not given)	-15	2	14	-17	35*!	11
CC1CCCCC12NC(=O)N(CC(=O)Nc1ccccc1F)C2=O (stereo not given)	22*	2	6	0	1	1
CCC1=NN(C(=O)c2ccc(Br)cc2)C(O)(c2ccc(C)cc2)C1 (stereo not given)	22*	-2	-5	-4	-16	0
COc1cc(C(=O)Nc2scc(-c3ccc(C)cc3)c2C(=O)O)cc(OC)c1OC	-13	0	10	3	62*	-1
Cc1c(N2C(=O)C3C4C=CC(C4)C3C2=O)c(=O)n(-c2ccccc2)n1C (stereo not given)	13	5	4	9	-6	1
Cc1ccc(NC(=O)CN2C(=O)CC(C)S(=O)(=O)c3ccccc32)cc1 (stereo not given)	-4	-3	6	-2	12	1
COc1ccc(CCN2C(=O)C(Oc3ccccc3C)C2c2ccc3c(c2)OCO3)cc1OC (stereo not given)	-6	-1	11	-16	29*	5
CCCCCC[n+]1c(-c2ccc(Cl)cc2Cl)csc1Nc1ccccc1	1	0	-4	-3	-10	0
COc1cccc(C(C(=O)NCc2ccco2)N(Cc2ccco2)C(=O)Cn2nnc3ccccc32)c1 (stereo not given)	-7	-1	13	-19	30*	9
CCCCn1c(N)c(N(CC(C)C)C(=O)c2cccc(S(=O)(=O)N3CCCCCC3)c2)c(=O)[nH]c1=O	9	-3	2	5	-4	1
CCOC(=O)c1nn(-c2ccc(F)cc2)c(=O)cc1OCC(=O)Nc1cccc(C)c1	24*	5	-5	-5	-26	-1
CN=C1N(C)C[C@@H]2[C@@H]3C(=O)N(C)C(=O)[C@@H]3[C@](C)(C(=O)OC)N12	1	-1	-11	-2	-11	-1
Cc1ccccc1-c1cc2nc(NCCN3CCNC3=O)n(C)c(=O)c2s1	6	0	2	-3	-4	2
CNc1nc(NCc2cccc(OC)c2)c2sccc2n1	-7	9	6	-13	1	11
CC(C)C[C@@]12C(=O)N(c3cccc(Cl)c3)C(=O)N1[C@H](c1ccc(Br)cc1)[C@@H]1C(=O)N(C(C)(C)C)C(=O)[C@@H]12	3	0	8	-1	6	1
COC(=O)C1=C(C)NC(C)=C(C(=O)OCCN(C)Cc2ccccc2)C1c1cccc([N+](=O)[O-])c1 (stereo not given)	-18	3	17	-19	35*	17
SMILES	M4 PAM	M5 ag	CHRM5 antagonist	CHRM5 PAM	CHRM4 antagonist	CHRM4 agonist
CC(=O)c1ccc(N2CCN(C(=O)C3(S(=O)(=O)c4ccc(Cl)cc4)CC3)CC2)cc1	-5	3	-4	-7	0	7
CCOC(=O)Cc1nc2cc(Cl)ccc2o1	5	-2	4	-7	-4	1
CCOC(=O)C1=C(COC(=O)C2CC(=O)N(c3ccccc3CC)C2)NC(=O)NC1C (stereo not given)	2	-1	0	0	-7	2
CN(C(=O)CN1C(=O)S/C(=C\c2ccc(Cl)cc2)C1=O)C1CCS(=O)(=O)C1 (stereo not given)	17*	-3	-8	1	-21	3
COc1ccc(/C=C/C(=O)OCC(=O)NC2CCCC2)cc1	5	3	-1	0	0	3
CCC(C)NC(=O)C1CCN(S(=O)(=O)c2cc([N+](=O)[O-])ccc2Cl)CC1 (stereo not given)	-7	0	10	-7	-8	2
CCN1C[C@@H]2[C@@H]3C(=O)N(Cc4ccccc4)C(=O)[C@@H]3[C@](C)(C1=O)N2C(=O)c1ccccc1	7	0	1	7	-2	1
COc1cccc(/C=C/C(=O)OCC(=O)Nc2ccc3c(c2)OCCO3)c1	11	1	7	-5	-9	1
Cc1ccc(S(=O)(=O)NC(=O)NCCCCNC(=O)NS(=O)(=O)c2ccc(C)cc2)cc1	10	6	-18	21*	7	1
CCCN(CCC)CCNC(=O)C1CCN(S(=O)(=O)c2cccc3nsnc23)CC1	3	-9	-11	10	3	0
CCN1CCN(c2ccc(NC(=O)c3cc4ccccc4cc3OC)cc2C)CC1	-13	-9	56*	-42	19	7
N#C/C(=C\c1ccc(N2CCCCC2)o1)C(=O)Nc1cccc(Br)c1	-20	60*	59*	-22	32*	47*
OC[C@H]1O[C@@H](n2cnc3c(NCc4ccco4)ncnc32)[C@H](O)[C@@H]1O	-4	45*	6	-17	6	0
COc1cc(/C=C2/C(=O)NN(c3ccc(Cl)cc3)C2=O)cc(Br)c1O	3	6	-4	20*	-1	0
O=C(O)CCCCCN1C(=O)/C(=C/c2cn(-c3ccccc3)nc2-c2cccs2)SC1=S	-1	4	6	3	4	1
CCS(=O)(=O)Nc1cccc(-c2cn3c(n2)SCC3)c1	1	-2	-5	1	-1	1
Cc1ccc(N2C(=O)N(CC(=O)Nc3ccccc3C)C(=O)C2C)cc1 (stereo not given)	8	2	-40	19*	-16	3
CCOc1ccc(NC(=O)CCn2c(=S)oc3ccccc32)cc1	27*	-1	20	9	18	1
CC1CCc2nc3ccccc3c(C(=O)OCC(=O)NC3CCS(=O)(=O)C3)c2C1 (stereo not given)	3	3	8	2	2	3
